Results: ChEMBL document CHEMBL4316599, “Synthesis, in vitro and in vivo biological evaluation of substituted 3-(5-imidazo[2,1-b]thiazolylmethylene)-2-indolinones as new potent anticancer agents” (Eur J Med Chem, 2019)
The source made the active and inactive calls. No cut-off for these calls is given here.

Tests used:
CNS carcinoma cell = assay: Cytotoxicity against human CNS cancer cells after 48 hrs by SRB assay; assay type: functional
Summary of the method: (§1)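 NCI-60 screen: single-dose pass at 10^-5 M, then a five-concentration assay from 10^-9 to 10^-4 M (highest 100 μM). Exposure was 48 h under standard NCI protocols. GI50, TGI and LC50 were derived per cell line and averaged by subpanel. Repeated tests are the mean of two experiments.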

Leukemia cell = assay: Cytotoxicity against human leukemia cells after 48 hrs by SRB assay; assay type: functional; summary of the method: as §1
A549 [1] = assay: Cell cycle arrest in human A549 cells assessed as reduction in accumulation of cells at S phase up to 600 nM after 24 hrs by propidium iodide staining-based flow cytometric analysis; assay type: functional
Summary of the method: (§2)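 Cells exposed to a range of concentrations for 24 h (HeLa at 5×10^5 cells), then fixed in ice-cold 70% ethanol. Lysis buffer with RNase A and 0.1% Triton X-100 was applied before PI staining. DNA content was read by flow cytometry and G1/S/G2/M fractions taken from DNA histograms. Mean ± SEM of two independent experiments.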

HT-29 [2] = assay: Cell cycle arrest in human HT-29 cells assessed as reduction in accumulation of cells at G1 phase up to 1000 nM after 24 hrs by propidium iodide staining-based flow cytometric analysis; assay type: functional; summary of the method: as §2
[3] = Cytotoxicity against human PHA-stimulated PBL after 72 hrs by MTT assay; assay type: cell-based; conditions: PHA-stimulated peripheral blood lymphocytes (PBL)
Summary of the method: (§3)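 Lymphocytes from healthy donors were isolated on a Lymphoprep gradient and held overnight in RPMI-1640 with 10% FBS. Non-adherent cells were set at 5×10^5 cells/mL, either resting or stimulated with 2.5 μg/mL PHA. Cells were exposed to a range of compound concentrations for 72 h and viability read by MTT. GI50 is the mean ± SEM of three separate experiments.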

HeLa [4] = assay: Induction of ROS generation in human HeLa cells at 250 nM after 12 to 24 hrs by H2-DCFDA staining-based assay; assay type: functional, cell-based
Summary of the method: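 HeLa cells treated 6, 12, 24 or 48 h, then loaded with H2-DCFDA and analysed by flow cytometry for ROS. Mean ± SEM of three independent experiments, compared against control.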

HeLa [5] = assay: Cell cycle arrest in human HeLa cells assessed as decrease in p-cdc25c expression at 50 to 250 nM after 24 hrs by Western blot analysis; assay type: functional, cell-based
Summary of the method: (§4)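 HeLa cells treated 24 h, washed in ice-cold PBS and lysed on ice 30 min. Lysates were spun at 15000 x g, 4 °C. 10 µg protein run on SDS-PAGE and blotted to PVDF. Blots were blocked in 5% BSA overnight at 4 °C and probed 2 h at room temperature. Detection by HRP-secondary and ECL, with bands normalized to β-actin as fold of untreated. Three independent experiments, one-way ANOVA/Dunnett.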

A549 [6] = assay: Cell cycle arrest in human A549 cells assessed as accumulation of cells at G2/M phase after 24 hrs by propidium iodide staining-based flow cytometric analysis; assay type: functional; summary of the method: as §2
HT-29 [7] = assay: Cell cycle arrest in human HT-29 cells assessed as accumulation of cells at G2/M phase after 24 hrs by propidium iodide staining-based flow cytometric analysis; assay type: functional; summary of the method: as §2
K562 [8] = assay: Cell cycle arrest in human K562 cells assessed as mitotic index at 5 times IC50 by Giemsa staining-based assay (reference value: 3%); assay type: functional
K562 [9] = assay: Cell cycle arrest in human K562 cells assessed as mitotic index at 10 times IC50 by Giemsa staining-based assay (reference value: 3%); assay type: functional
Tubulin (Bos taurus) [10] = target: T1, Tubulin (Bos taurus) (UniProt Q6B856+Q862L2+Q862F3); assay: Inhibition of [3H]colchicine binding to bovine brain tubulin at 5 uM after 20 mins relative to control
Summary of the method: (§5)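 Reaction mixtures held 1 μM tubulin, 5 μM [³H]colchicine and test compound at 5 or 50 μM. Read-out was percent inhibition of colchicine binding.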

HeLa [11] = assay: Induction of mitochondrial membrane depolarization in human HeLa cells at 250 to 500 nM after 6 to 48 hrs by JC-1 staining-based assay; assay type: functional, cell-based; conditions: TDE = time-dependent effect
Summary of the method: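 HeLa cells treated at 250-500 nM for 6, 12, 24 or 48 h, then stained with JC-1. Percentage of cells with low mitochondrial membrane potential measured by flow cytometry. Mean ± SEM of three independent experiments.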

Ovarian carcinoma cell = assay: Cytotoxicity against human ovarian cancer cells after 48 hrs by SRB assay; assay type: functional; summary of the method: as §1
HeLa [12] = assay: Induction of apoptosis in human HeLa cells assessed as increase in caspase-9 activity at 50 to 250 nM after 24 hrs by Western blot analysis; assay type: functional, cell-based; summary of the method: as §4
K562 [13] = assay: Cytotoxicity against human K562 cells after 16 hrs by SRB assay; conditions: K562, 16 h
NSCLC = assay: Cytotoxicity against human NSCLC cells after 48 hrs by SRB assay; assay type: functional; summary of the method: as §1
Tubulin = Tubulin (Bos taurus, UniProt Q6B856+Q862L2+Q862F3); assay: Inhibition of bovine brain tubulin polymerization after 20 mins by spectrophotometric analysis
Summary of the method: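 Bovine brain tubulin (10 μM) in glutamate buffer preincubated with varying compound levels at 30 °C, then chilled to 0 °C. GTP added to 0.4 mM final, then warmed to 30 °C. Assembly followed by turbidity at 350 nm. IC50 is the concentration halving the extent of assembly after 20 min.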

Renal cancer cell line = assay: Cytotoxicity against human renal cancer cells after 48 hrs by SRB assay; assay type: functional; summary of the method: as §1
HeLa [14] = assay: Induction of apoptosis in human HeLa cells assessed as increase in caspase-3 activity at 50 to 250 nM after 24 hrs by Western blot analysis; assay type: functional, cell-based; summary of the method: as §4
[15] = Cytotoxicity against human PBL after 72 hrs by MTT assay; assay type: cell-based; conditions: peripheral blood lymphocytes (PBL); summary of the method: as §3
Prostatic carcinoma cell = assay: Cytotoxicity against human prostate cancer cells after 48 hrs by SRB assay; assay type: functional; summary of the method: as §1
HT-29 [16] = assay: Cell cycle arrest in human HT-29 cells assessed as reduction in accumulation of cells at S phase up to 1000 nM after 24 hrs by propidium iodide staining-based flow cytometric analysis; assay type: functional; summary of the method: as §2
K562 [17] = assay: Cytotoxicity against human K562 cells after 48 hrs by SRB assay; assay type: functional, cell-based
HeLa [18] = assay: Induction of apoptosis in human HeLa cells assessed as decrease in Bcl-2 levels at 50 to 250 nM after 24 hrs by Western blot analysis; assay type: functional, cell-based; summary of the method: as §4
Melanoma cell line = assay: Cytotoxicity against human melanoma cells after 48 hrs by SRB assay; assay type: functional; summary of the method: as §1
HeLa [19] = assay: Cell cycle arrest in human HeLa cells assessed as accumulation of cells at G2/M phase after 24 hrs by propidium iodide staining-based flow cytometric analysis; assay type: functional; summary of the method: as §2
K562 [20] = assay: Cell cycle arrest in human K562 cells assessed as mitotic index at IC50 by Giemsa staining-based assay (reference value: 3%); assay type: functional
A549 [21] = assay: Cell cycle arrest in human A549 cells assessed as reduction in accumulation of cells at G1 phase up to 600 nM after 24 hrs by propidium iodide staining-based flow cytometric analysis; assay type: functional; summary of the method: as §2
[22] = Cytotoxicity against human COLON cells after 48 hrs by SRB assay; assay type: functional; summary of the method: as §1
Breast carcinoma cell = assay: Cytotoxicity against human breast cancer cells after 48 hrs by SRB assay; assay type: functional; summary of the method: as §1
HeLa [23] = assay: Cell cycle arrest in human HeLa cells assessed as reduction in accumulation of cells at S phase up to 1000 nM after 24 hrs by propidium iodide staining-based flow cytometric analysis; assay type: functional; summary of the method: as §2
HeLa [24] = assay: Cell cycle arrest in human HeLa cells assessed as reduction in accumulation of cells at G1 phase up to 1000 nM after 24 hrs by propidium iodide staining-based flow cytometric analysis; assay type: functional; summary of the method: as §2
Tubulin (Bos taurus) [25] = target: T1, Tubulin (Bos taurus); assay: Inhibition of [3H]colchicine binding to bovine brain tubulin at 50 uM after 20 mins relative to control; summary of the method: as §5
HeLa [26] = assay: Induction of apoptosis in human HeLa cells assessed as decrease in Mcl-1 levels at 50 to 250 nM after 24 hrs by Western blot analysis; assay type: functional, cell-based; summary of the method: as §4
A549 [27] = assay: Induction of apoptosis in human A549 cells at 100 nM after 24 to 48 hrs by Annexin V-FITC/propidium iodide staining-based flow cytometric analysis; assay type: functional, cell-based
Summary of the method: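 A549 cells treated 24 or 48 h at 12.5–100 nM, then double-stained with annexin-V-FITC and PI. Phosphatidylserine exposure was read by flow cytometry. Mean ± SEM of three independent experiments.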

B16-BL6 = assay: Antitumor activity mouse B16-BL6 cells implanted in C57BL/6 mouse assessed tumor growth inhibition at 30 mg/kg, ip dosed every other day for 18 days relative to control; assay type: functional; conditions: 432 h, read-out: TGI
Summary of the method: (§6)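 Syngeneic allograft: C57BL/6 mice, six weeks old, given 2.5×10^5 BL6-B16 or E0771 cells subcutaneously in the dorsolateral flank in PBS. Dosing began at about 100 mm³. Test compound or reference was given intraperitoneally every other day in 50 μL DMSO, with DMSO vehicle controls. Tumor volume was compared with the vehicle group, 5 animals per group, mean ± SEM, by 2-way ANOVA with Bonferroni correction.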

E0771 = assay: Antitumor activity mouse E0771 cells implanted in C57BL/6 mouse assessed tumor growth inhibition at 30 mg/kg, ip dosed every other day for 20 days relative to control; assay type: functional; conditions: 480 h, read-out: TGI; summary of the method: as §6
[28] = read-out: LC50 (the source's name)

For `O=C1Nc2c(ccc3ccccc23)/C1=C\c1c(-c2cccnc2)nc2sccn12`, the GI50 (CNS carcinoma cell) was 1.16 µM, the TGI (CNS carcinoma cell) was 13.9 µM and the CC50 (CNS carcinoma cell; [28]) was 47.5 µM. The GI50 (Leukemia cell) was 0.11 µM, the TGI (Leukemia cell) was 46.4 µM and the Activity (A549 [1]) was “Active”. For the same compound, the Activity (HT-29 [2]) was “Active”, the GI50 at 72 h [3] was 2.5 µM and the Activity (HeLa [4]) was “Active”. The Activity (HeLa [5]) was “Active”, the Activity (A549 [6]) was “Dose-dependent effect” and the Activity (HT-29 [7]) was “Dose-dependent effect”. For the same compound, the Activity (K562 [8]) was 64%, the Activity (K562 [9]) was 78% and the inhibition (Tubulin (Bos taurus) [10]) was 31%. The Activity (HeLa [11]) was “Tde”, the GI50 (Ovarian carcinoma cell) was 1.21 µM and the LC50 (50% lethal concentration) (Ovarian carcinoma cell) was 41.2 µM. For the same compound, the TGI (Ovarian carcinoma cell) was 12.3 µM, the Activity (HeLa [12]) was “Active” and the IC50 (K562 [13]) was 0.2 µM. For the same compound, the GI50 (NSCLC) was 1.78 µM, the LC50 (NSCLC) was 61.7 µM and the TGI (NSCLC) was 16.2 µM. The IC50 (Tubulin) was 2.2 µM, the GI50 (Renal cancer cell line) was 1.24 µM and the LC50 (50% lethal concentration) (Renal cancer cell line) was 49.2 µM. The TGI (Renal cancer cell line) was 15.9 µM, the Activity (HeLa [14]) was “Active” and the GI50 at 72 h [15] was 3.1 µM. It also gave a GI50 (Prostatic carcinoma cell) of 0.1 µM, a TGI (Prostatic carcinoma cell) of 11.1 µM and a CC50 (Prostatic carcinoma cell; [28]) of 33.4 µM. For the same compound, the Activity (HT-29 [16]) was “Active”, the Activity (K562 [17]) was “Dose-dependent effect” and the Activity (HeLa [18]) was “Active”. For the same compound, the GI50 (Melanoma cell line) was 1.65 µM, the TGI (Melanoma cell line) was 17.6 µM and the CC50 (Melanoma cell line; [28]) was 66.5 µM. For the same compound, the Activity (HeLa [19]) was “Dose-dependent effect”, the Activity (K562 [20]) was 22% and the Activity (A549 [21]) was “Active”. The GI50 [22] was 0.15 µM, the TGI [22] was 9.42 µM and the CC50 [22, 28] was 49 µM. It also gave a GI50 (Breast carcinoma cell) of 0.26 µM, an LC50 (concentration killing 50% of cells) (Breast carcinoma cell) of 70.8 µM and a TGI (Breast carcinoma cell) of 20.1 µM. The Activity (HeLa [23]) was “Active”, the Activity (HeLa [24]) was “Active” and the inhibition (Tubulin (Bos taurus) [25]) was 56%. For the same compound, the Activity (HeLa [26]) was “Active” and the Activity (A549 [27]) was “Active”.

With `COc1ccc(/C=C\c2cc(OC)c(OC)c(OC)c2)cc1O` [COMBRETASTATIN A4] the Activity (K562 [8]) was 32%, the Activity (K562 [9]) was 61% and the IC50 (K562 [13]) was 0.004 µM. The inhibition in vivo at 30 mg/kg (B16-BL6) was 16 to 18%, the inhibition in vivo at 30 mg/kg (E0771) was 30.9% and the Activity (K562 [17]) was “Dose-dependent effect”. For the same compound, the Activity (K562 [20]) was 15%.
